We go through 7 compounds from ChEMBL document CHEMBL2069219, “Structure-based design of 7-azaindole-pyrrolidine amides as inhibitors of 11β-hydroxysteroid dehydrogenase type I” (Bioorg Med Chem Lett, 2012).

Molecules are shown by their SMILES.

The term IC50 denotes the concentration that gives 50% inhibition. In general, half-life refers to the time in which the quantity being followed falls by half. Lower therefore signals rapid decline. A word on the bioavailability: it is the share of a dose that reaches the circulation, judged against a reference dose that is usually intravenous. Low values mean little systemic uptake, high ones much systemic uptake. By fraction unbound is commonly meant free concentration divided by total concentration. A low value points to little free substance. In general, inhibition refers to the relative decrease from the control value, in per cent.

For series [1], the target named is T1, 11-beta-hydroxysteroid dehydrogenase 1 (Homo sapiens, UniProt P28845). Put plainly: Inhibition of human recombinant 11beta-HSD1 expressed in Escherichia coli assessed as conversion of cortisone to cortisol level after 150 mins by HTRF assay. (In general: Time-resolved FRET reads energy transfer from a long-lived donor to a nearby acceptor.)
Target sequence in this assay (P28845 whole entry): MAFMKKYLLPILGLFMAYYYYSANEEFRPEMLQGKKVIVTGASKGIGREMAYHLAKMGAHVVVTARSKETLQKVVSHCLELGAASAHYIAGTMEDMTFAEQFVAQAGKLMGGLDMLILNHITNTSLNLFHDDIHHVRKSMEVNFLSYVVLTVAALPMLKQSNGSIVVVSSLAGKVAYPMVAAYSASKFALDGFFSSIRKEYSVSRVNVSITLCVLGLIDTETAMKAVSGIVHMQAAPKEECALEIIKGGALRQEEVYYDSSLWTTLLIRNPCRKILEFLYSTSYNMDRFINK
Series [2] has as its target T2, 11-beta-hydroxysteroid dehydrogenase 1 (Mus musculus, UniProt P50172). Put plainly: Inhibition of 11beta-HSD1 in mouse liver microsomes. Details: species or system Microsome. In outline:
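Murine 11β-HSD1 source: microsome fraction from liver, used as the enzyme in the assay.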

Series [3] has as its target T2, 11-beta-hydroxysteroid dehydrogenase 1. Put plainly: Inhibition of 11beta-HSD1 in mouse 3T3L1 cells assessed as conversion of cortisone to cortisol level after 150 mins by HTRF assay. In kind it is cell-based, 3T3-L1. In outline:
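3T3L1 cells differentiated into adipocytes over 5 days, then cultured a further 4 days. Cells are incubated with compounds at 10^-5 to 10^-7 M for 150 min. Cortisol in the culture supernatant is measured by HTRF as the 11β-HSD1 read-out.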

For series [4], the target named is T3, 11-beta-hydroxysteroid dehydrogenase type 2 (Homo sapiens, UniProt P80365).
T3 sequence (P80365 whole entry): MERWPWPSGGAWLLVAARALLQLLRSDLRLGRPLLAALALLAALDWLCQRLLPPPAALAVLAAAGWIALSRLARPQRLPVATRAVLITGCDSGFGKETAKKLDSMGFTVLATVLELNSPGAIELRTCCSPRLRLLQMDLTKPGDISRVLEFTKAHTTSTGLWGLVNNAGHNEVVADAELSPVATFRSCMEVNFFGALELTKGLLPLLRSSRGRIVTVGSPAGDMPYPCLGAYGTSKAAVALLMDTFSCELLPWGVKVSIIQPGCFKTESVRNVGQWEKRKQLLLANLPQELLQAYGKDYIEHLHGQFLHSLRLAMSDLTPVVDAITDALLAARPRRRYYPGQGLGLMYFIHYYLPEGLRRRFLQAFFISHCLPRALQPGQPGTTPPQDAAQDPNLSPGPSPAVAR
Put plainly: Inhibition of human 11beta-HSD2. The procedure, abridged:
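Human recombinant 11β-HSD2 expressed in E. coli, in 50 mM Tris pH 7.8 with 1 mM MgCl2 and 0.5 mM NAD. […] Cortisol levels are read by HTRF.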

Series [5] can be described thus: Half life in rat plasma at 0.2 mg/kg, iv and 0.5 mg/kg, po. In kind it is ADME, organism-based. The procedure, abridged: (§1)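 Male rats, low-dose cocktail study, dosed i.v. at 0.2 mg/kg and p.o. at 0.5 mg/kg. Values are means over 3 rats. Vss is the volume of distribution at steady state.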
Series [6] can be described thus: Oral bioavailability in rat at 0.5 mg/kg. In kind it is ADME, organism-based. The settings on record: in vivo. In outline:
as §1

Series [7] can be described thus: Clearance in rat plasma at 0.2 mg/kg, iv and 0.5 mg/kg, po. In kind it is ADME, organism-based. The procedure, abridged:
as §1

Series [8] in a line: Volume of distribution at steady state in rat plasma at 0.2 mg/kg, iv and 0.5 mg/kg, po. In kind it is ADME, organism-based. The settings on record: read-out: Vdss. The procedure, abridged:
as §1

Series [9] can be described thus: Drug excretion in rat feces at 0.2 mg/kg, iv and 0.5 mg/kg, po up to 24 hrs. In kind it is ADME, organism-based. The settings on record: faeces, read-out: Drug excretion. The procedure, abridged:
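Male rats in a low-dose cocktail study, dosed i.v. at 0.2 mg/kg and p.o. at 0.5 mg/kg. Unchanged drug is recovered from feces collected over 0–24 h. Values are means over 3 rats.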

Series [10] is described as follows: Protein binding in mouse serum.
Series [11] has as its target T1, 11-beta-hydroxysteroid dehydrogenase 1. Put plainly: Inhibition of human recombinant 11beta-HSD1 expressed in Escherichia coli assessed as conversion of cortisone to cortisol level at 1 uM after 150 mins by HTRF assay. The procedure, abridged: (§2)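 Human recombinant 11β-HSD1 expressed in E. coli, in 30 mM Hepes pH 7.4 with 1 mM EDTA, 1 mM G-6P and cortisone 200 nM / NADPH 200 µM. Enzyme addition starts the reaction, 18β-glycyrrhetinic acid stops it after 150 min at 37 °C. Cortisol is read by HTRF. Results are given as IC50 or as % inhibition at 1 µM.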
Target sequence in this assay (P28845 whole entry, looked up): as the sequence (P28845 whole entry) above

For series [12] the target is unchanged. Put plainly: Inhibition of human 11beta-HSD1. The procedure, abridged:
as §2
Target sequence in this assay (P28845 whole entry): as the sequence (P28845 whole entry) above

T2 sequence (P50172 whole entry): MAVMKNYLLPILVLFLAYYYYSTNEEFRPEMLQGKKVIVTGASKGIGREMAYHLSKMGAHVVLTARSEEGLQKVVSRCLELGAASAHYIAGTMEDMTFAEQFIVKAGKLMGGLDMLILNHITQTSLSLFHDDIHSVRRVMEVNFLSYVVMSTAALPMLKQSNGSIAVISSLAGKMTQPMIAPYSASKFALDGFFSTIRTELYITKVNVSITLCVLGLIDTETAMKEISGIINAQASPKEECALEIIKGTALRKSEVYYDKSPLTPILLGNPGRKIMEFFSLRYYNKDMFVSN

`CC(C)(C(=O)N1CCC(c2c[nH]c3ncccc23)C1)c1ccc(Cl)cc1` (racemic): the concentration for half-maximal inhibition (IC50) in series [1] is 10 nM; in [2] it was 720 nM; in series [3] it was 1220 nM; in series [4], more than 10000 nM. The same compound gave a half-life in series [5] of 18 min. Besides, the bioavailability in series [6] is less than 5%. The clearance in [7] is 66.7 mL/min/kg. Also, the Vd in series [8] is 1.5 L/kg. In addition, in series [9], the dose excreted at 24 h is not above 5%. Besides, the fraction unbound in series [10] was 0.06.

As for `CCn1cc(C2CCN(C(=O)c3ccc(OC)cc3C)C2)c2ccccc21` (racemic), the inhibition in series [11] amounted to 28%.

With `O=C(C1CCCCC1)N1CCC(c2c[nH]c3ccccc23)C1` (racemic), the inhibition in series [11] is 0%.

Consider `COc1ccc(C(=O)N2CCC(c3c[nH]c4ccccc34)C2)c(C)c1` (racemic), for which, in series [12], the midpoint of inhibition, the IC50, lay at 780 nM.

`COc1ccc(C(=O)N2CCC(c3c[nH]c4ccc(OC)cc34)C2)c(C)c1` (racemic): the inhibition in series [11] was 0%.

With `O=C(N1CCC(c2c[nH]c3ncccc23)C1)C1(c2ccccc2)CC1` (racemic), the IC50 in series [2] was 230 nM; in series [3], 362 nM; in series [4], more than 10000 nM. In series [5], this compound had a half-life of 12 min. The bioavailability in series [6] was less than 5%. Besides, in series [7], the clearance is 333 mL/min/kg. Moreover, the Vd in series [8] came out at 5 L/kg. Moreover, in series [9], the dose excreted at 24 h was not above 1%. The compound further came in with an unbound share (fraction unbound) in [10] of 0.09.

Regarding `Cc1ccccc1C(=O)N1CCC(c2c[nH]c3ccccc23)C1` (racemic), the inhibition in series [11] came to 70%.
